# SKKanGAS inh: S. pyogenes SKKanGAS growth inhibitors in kanamycin, primary screen, streptokinase expression inhibitor project, SKKanGAS strain, BacTiter-Glo luminescence | AID 1662, 2009 | 300,000 compounds, 1.3% hits | 6 h | inhibition, % at 7.5 µM;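 active = mean replicate score, as percent of positive control median, at least 50; inconclusive = mean below 50 but one replicate at or above 50; inactive = mean and every replicate below 50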;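 also: strain carries kanamycin resistance gene driven by streptokinase promoter and grows in 40 µg/ml kanamycin; loss of luminescence reflects streptokinase promoter inhibition or plain growth inhibition; 0% = median of DMSO wells and 100% = positive control at its reference dose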
# UPR XBP1 act: activators of adaptive XBP1 UPR arm, primary screen, cell-based, CHO-XBP1 luciferase reporter, luminescence, uHTS; IRE1-XBP1 UPR activation; percent of tunicamycin response, DMSO as zero; activation, % at 20 µM; 330,000 compounds, 0.33% hits; AID 463104, 2010;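 active = versus positive control, 20 µM dose yields 30% or more activation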;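 also: 100% = tunicamycin at 10 µg/mL and 0% = DMSO only wells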
#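 Material: CHO cell line with stable XBP1 luciferase reporter; buffer or medium: F12 medium containing 10% fetal bovine serum; compound: single point, 20 µM final compound, 1% DMSO; incubation: 6 h treatment, 37 °C; measured by: glow luminescence from Steady-Glo reagent; evaluation: activation, % of tunicamycin; control set: tunicamycin high, DMSO low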
# CHOP UPR activ: activators of apoptotic CHOP UPR arm, primary screen, cell-based, CHO-CHOP luciferase reporter, luminescence, uHTS; UPR activation; percent of tunicamycin response over DMSO baseline; activation, % at 10 µM; 330,000 compounds, 0.34% hits; AID 449763, 2010;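 active = at 10 µM dose, activation of 40% or more, normalized to positive control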;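 also: 100% = tunicamycin at 10 µg/mL and 0% = DMSO alone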
#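 System: CHO-CHOP luciferase reporter cell line | Buffer or medium: F12 medium containing 10% fetal bovine serum | Doses: One dose, 10 µM in 0.5% DMSO | Times: 6 h compound exposure at 37 °C after overnight seeding | Signal: Luciferase luminescence | Read-out: % activation vs tunicamycin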
# Beta apoptosis: inhibitors of cytokine-induced beta cell apoptosis, primary screen, luminescence. protection from apoptosis, % (test concentration not listed). 300,000 compounds, 0.8% hits. AID 435005, 2010. INS-1E cytokine-induced death, ATP luminescence, 48 h; percent of positive-control rescue, neutral wells zero;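 active = Every replicate reaches about 75%, or at least half do and their mean reaches it too, limit read from the data; inconclusive = At least half of replicates reach the limit but their mean does not; inactive = Under half of replicates reach the limit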;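 also: 0% = cytokine-treated negative control wells and 100% = positive control rescue; higher means more ATP so stronger rescue from cytokine killing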
# Mdm2 MdmX PPI: inhibitors of human Mdm2-MdmX association, primary screen, cell-based, luminescence, split luciferase, SaOS-2, uHTS; SaOS-2 split-luciferase Mdm2/MdmX complementation; Protein Mdm4 (Homo sapiens) + E3 ubiquitin-protein ligase Mdm2 (Homo sapiens), …; 330,000 compounds, 3% hits; inhibition, % at 8 µM;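 active = inhibition of at least 50% at 8 µM in the primary screen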
# CSC inhib: cancer stem cell viability inhibitors, primary screen, luminescence | cancer stem cell-like cells viability | inhibition, % at 7.5 µM | 300,000 compounds, 1.1% hits; in the data active = inhibition above about 75%; inconclusive = no clear call, values can overlap the other calls; tested in HMLE shEcad cells
# Mdm2-MdmX conf: Mdm2-MdmX complex disruptors, retested hits, confirmation, luminescence, single concentration | inhibition, % at 8 µM | AID 489028, 2010 | shares compounds with Mdm2 MdmX PPI | 10,000 compounds, 55% hits | Mdm2-MdmX binding, luminescent assay; in the data active = inhibition above about 40%
# FLuc counter: full-length luciferase signal inhibition, confirmation, counter-screen for Mdm2/MdmX interaction inhibitor project, cell-based, single concentration, SaOS-2 | shares compounds with Mdm2 MdmX PPI | SaOS-2 full-length luciferase counterscreen, luminescence | inhibition, % at 8 µM | 6,200 compounds, 77% hits | AID 504607, 2011;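 active = mean inhibition at 8 µM reaching about 37%, which flags the compound as non-specific, limit read from the data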;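 also: p53-null SaOS-2 cells with luciferase driven by a doxycycline-inducible promoter; compound on cells about two nights before reading with doxycycline added after day one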
# Active calls of the source: *; u = inconclusive; x = no result shown; + = active, no number. Rows were chosen to be rich in hits. Some 4.8% of all compounds tested hit in one or more screens of this group.
SMILES,SKKanGAS inh,UPR XBP1 act,CHOP UPR activ,Beta apoptosis,Mdm2 MdmX PPI,CSC inhib,Mdm2-MdmX conf,FLuc counter
CCC(=O)N1CC2(CC(c3cccc(NC(=O)CC(c4ccccc4)c4ccccc4)c3)=NO2)C[C@H]1C(N)=O (stereo partly specified),-2,2,1,1,-2,-3,x,x
O=C1C=C(c2ccc3ncccc3c2)C[C@@H](c2ccc3c(c2)OCO3)C1,x,2,1,9,33,52,x,x
COc1ccc2c(c1)c1nc3ccccc3nc1n2Cc1ccc(OC)c(OC)c1,-3,x,x,-3,x,45,x,x
Cc1cc(NC(=O)CSc2nnc3c(C)cc4cc(C)c(C)cc4n23)no1,-11,-1,-2,0,78*,1,-7,x
CC(Oc1ccc(Br)cc1)C(=O)Nc1ccc(S(=O)(=O)N(C)C2CCN(C)CC2)cc1 (stereo unspecified),-3,7,1,22,59*,29,39,76*
CN(C)CCCNC(=O)/C(=C\c1ccc(-c2ccc(Br)cc2)o1)NC(=O)c1ccccc1,1,0,2,12,100*,14,52*,29
CC1Cc2cc(S(=O)(=O)N3CCC(C(=O)N(C)Cc4ccccc4)CC3)ccc2N1C(=O)C1CC1 (stereo unspecified),-1,-3,2,x,27,-15,x,x
O=C(NCc1ccccc1)Nc1cccn(Cc2c(F)cccc2Cl)c1=O,8,0,1,11,56*,-23,43*,73*
Cc1ccc(C)c(N2CCN(C(=O)Cn3ncc4c([nH]c5ccc(C)cc54)c3=O)CC2)c1,-2,-4,3,1,52*,-10,-4,x
CCOC(=O)C1=C(C)N=c2s/c(=C/c3cccc([N+](=O)[O-])c3O)c(=O)n2C1c1cc(OC)c(OC)c(OC)c1 (stereo unspecified),27,-2,0,-3,52*,9,9,x
Cc1nn(CC(=O)NCc2cccs2)c(=O)c2nn(-c3ccccc3)c(C)c12,0,0,0,5,1,-7,x,x
CCOc1ccc(S(=O)(=O)N2CN(c3cccc(C(C)=O)c3)c3nc4ccccc4nc32)cc1,x,5,-2,18,-1,4,x,x
Cc1ccc(-c2cnn3c(N4CCOCC4)cc(C)nc23)cc1,2,-3,2,-8,64*,5,69*,+
COC(=O)c1sccc1NC(=O)c1c(F)c(F)c(F)c(F)c1F,-4,3,0,-2,75*,-6,21,x
O=C(NCc1ccccc1)c1c(Cl)nc(Cl)c(Cl)c1Cl,3,3,4,-10,100*,68,94*,53*
CCc1nc(N)c(C#N)c(-c2ccc(F)cc2)c1C,-3,-2,-2,-1,-1,-9,x,x
O=C(CCCNC(=O)c1ccc(Cl)cc1)Nc1ccc(F)c(S(=O)(=O)N2CCOCC2)c1,x,-3,0,-1,-4,x,x,x
Nc1c(C(=O)NCc2ccc(F)cc2)c2nc3ccccc3nc2n1CCCN1CCOCC1,20,3,2,-8,54*,u,20,x
CN(C)CCCn1c(=O)n(CCc2ccccc2)c(=O)c2c3c(sc21)CCCCC3,7,10,2,x,77*,4,32,x
Cc1cc(C)nc(NC2=NCC(=O)N2CCc2c[nH]c3ccccc23)n1,-3,1,1,0,12,x,x,x
CCCCc1cc(=O)oc2cc(OCC(=O)Nc3cccnc3)c(Cl)cc12,-1,18,0,-10,18,-13,x,x
COc1cccc(/C=N/NC(=O)c2ccc(N3CCCC3=O)cc2)c1,-2,4,0,39,10,38,x,x
N#Cc1c(Cl)nc2c(c1C#N)CCCC2,-6,2,0,-8,18,-18,x,x
CCCN(CCC)CCNC(=O)c1cc2c(=O)n(CC)c3ccccc3c2s1,-2,1,0,7,71*,0,46*,69*
O=c1[nH]c(=O)n([C@H]2C[C@H](O)[C@@H](CO)O2)cc1C(F)(F)F,-4,-6,0,5,60*,71,52*,56*
SMILES,SKKanGAS inh,UPR XBP1 act,CHOP UPR activ,Beta apoptosis,Mdm2 MdmX PPI,CSC inhib,Mdm2-MdmX conf,FLuc counter
CCN(CC)CCN(C(=O)CCS(=O)(=O)c1ccccc1)c1nc2cc3c(cc2s1)OCO3,u,-8,7,4,8,4,x,x
CCN1/C(=C/C(C)=C/c2sc3ccccc3[n+]2CC)Sc2ccccc21,100*,-11,-9,110*,97*,144*,100*,15
Cc1csc(=O)n1CCC(=O)OCC(=O)Nc1ccc(F)c(F)c1F,-10,-3,0,-10,-8,1,x,x
O=C(Nc1nc(-c2ccccn2)cs1)c1ccco1,59*,0,4,32,51*,1,24,x
CN(C)S(=O)(=O)n1cc(/C=C(\NC(=O)c2ccccc2Cl)C(=O)N2CCOCC2)c2ccccc21,-4,3,1,0,62*,-1,-5,x
CCCNC(=O)c1ccccc1NC(=O)c1ccc2c(c1)NC(=O)C(C)S2 (stereo unspecified),u,-1,1,x,53*,45,68*,72*
C=C[C@@H](C)N(Cc1ccc(OC)cc1)S(=O)(=O)N(Cc1ccccc1)[C@H](C=C)C(C)C,x,-4,4,15,21,12,x,x
CCN(CC(=O)NC(=O)NCc1ccccc1)Cc1ccccc1,11,4,1,-6,10,-15,x,x
Cc1ccc(C2=NN(C(=O)CCl)C(c3ccco3)C2)o1 (stereo unspecified),2,-7,37,x,100*,x,99*,58*
CCN(CCNC(=O)C1CCN(Cc2nc(-c3cccc(Cl)c3)oc2C)CC1)c1ccccc1,-3,6,0,39,52*,22,51*,61*
C[C@@]12C(=O)Nc3ccc(F)cc3C(=O)N1[C@H]1c3cc(Cl)ccc3OC[C@@H]1[C@@H]2c1ccccc1,x,2,1,16,56*,57,34,x

# Bioassay records from PubChem BioAssay.
